Results published in ChEMBL document CHEMBL3593175, “Bicyclic [3.3.0]-Octahydrocyclopenta[c]pyrrolo Antagonists of Retinol Binding Protein 4: Potential Treatment of Atrophic Age-Related Macular Degeneration and Stargardt Disease” (J Med Chem, 2015).

Experiments:
[1] = Metabolic stability in rat liver microsomes assessed as compound remaining at 10 uM after 30 mins; type: ADME; settings: read-out: Stability
[2] = Metabolic stability in human liver microsomes assessed as compound remaining at 10 uM after 30 mins; type: ADME; settings: read-out: Stability
[3] = molecular target: T1, Retinol-binding protein 4 (Homo sapiens, UniProt P02753); assay: Inhibition of retinol-induced interaction of bacterially expressed MBP-tagged RBP4 (unknown origin) with Eu3+ cryptate labeled TTR by HTRF assay
[4] = molecular target: T1, Retinol-binding protein 4; assay: Displacement of [3H]-retinol from RBP4 (unknown origin) by scintillation proximity assay
Rattus norvegicus [5] = assay: Apparent terminal half life in Sprague-Dawley rat at 2 mg/kg, iv by HPLC/MS/MS method; type: ADME, organism-based; settings: in vivo
Outline: (§1)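 Male Sprague Dawley rats, 3 per group, single dose: 2.0 mg/kg IV tail vein (0.4 mg/mL, 5 mL/kg; 3% DMA/45% PEG300/12% ethanol/40% sterile water) or 5.0 mg/kg oral gavage (0.5 mg/mL, 10 mL/kg; 2% Tween 80 in 0.9% saline). Plasma sampled pre-dose to 48 h, assayed by HPLC/MS/MS. Non-compartmental analysis; AUC by log/linear (IV) or linear up/log down trapezoidal (PO).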

Rattus norvegicus [6] = assay: Cmax in Sprague-Dawley rat at 5 mg/kg, po qd administered for 7 days measured on day 7 post last dose by HPLC/MS/MS method; type: ADME, organism-based; design: dose 5 mg/kg, route oral; settings: in vivo, 168 h
Outline: (§2)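 Male Sprague Dawley rats (n=3) were dosed orally by gavage at 5 mg/kg (1.0 mg/mL) once daily on Days 1–7, with a vehicle group run in parallel. Plasma was taken pre-dose on Days 1–6, then pre-dose and at 0.25–48 h on Day 7, and analysed by HPLC/MS/MS. Non-compartmental PK; terminal half-life needed at least three non-zero points after Tmax.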

Rattus norvegicus [7] = assay: Cmax in Sprague-Dawley rat at 5 mg/kg, po by HPLC/MS/MS method; type: ADME, organism-based; design: dose 5 mg/kg, route oral; settings: in vivo; outline: as §1
[8] = Plasma concentration in Sprague-Dawley rat at 5 mg/kg, po measured at 48 hrs post dose on day 1 by HPLC/MS/MS method; type: ADME, organism-based
Outline: (§3)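 Male Sprague Dawley rats (n=3) were given one 5 mg/kg oral gavage dose (1.0 mg/mL) on Day 1 in 2% Tween 80 in 0.9% saline. Plasma was sampled pre-dose and at 0.25–48 h and measured by HPLC/MS/MS. Non-compartmental analysis: Cmax and Tmax taken directly from the data; half-life from terminal regression over at least three non-zero points after Tmax.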

Rattus norvegicus [9] = assay: Plasma clearance in Sprague-Dawley rat at 2 mg/kg, iv by HPLC/MS/MS method; type: ADME, organism-based; settings: in vivo; outline: as §1
Rattus norvegicus [10] = assay: AUClast in Sprague-Dawley rat at 2 mg/kg, iv by HPLC/MS/MS method; type: ADME, organism-based; design: dose 2 mg/kg, time 0 - last, route intravenous; settings: in vivo; outline: as §1
Rattus norvegicus [11] = assay: Oral bioavailability in Sprague-Dawley rat at 5 mg/kg by HPLC/MS/MS method; type: ADME, organism-based; settings: in vivo; outline: as §1
Cytochrome P450 2C9 = Cytochrome P450 2C9 (Homo sapiens, UniProt P11712); assay: Inhibition of CYP2C9 (unknown origin)
Cytochrome P450 2C9, sequence (P11712 whole entry): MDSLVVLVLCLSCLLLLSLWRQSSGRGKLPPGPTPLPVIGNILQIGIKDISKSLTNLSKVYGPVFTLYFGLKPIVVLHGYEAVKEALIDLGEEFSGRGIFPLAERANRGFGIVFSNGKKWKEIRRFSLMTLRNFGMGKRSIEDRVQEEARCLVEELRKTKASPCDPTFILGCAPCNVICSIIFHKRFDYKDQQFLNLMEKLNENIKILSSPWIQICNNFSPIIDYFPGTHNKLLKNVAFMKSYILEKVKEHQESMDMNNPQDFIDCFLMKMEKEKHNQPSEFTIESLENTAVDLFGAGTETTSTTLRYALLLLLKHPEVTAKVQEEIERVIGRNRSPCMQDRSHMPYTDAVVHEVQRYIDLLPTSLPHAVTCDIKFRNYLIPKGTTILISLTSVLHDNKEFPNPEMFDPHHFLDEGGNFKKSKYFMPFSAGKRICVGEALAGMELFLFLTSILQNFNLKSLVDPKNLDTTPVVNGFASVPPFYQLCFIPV

Cytochrome P450 3A4 = Cytochrome P450 3A4 (Homo sapiens, UniProt P08684); assay: Inhibition of CYP3A4 (unknown origin); type: ADME
Cytochrome P450 3A4, sequence (P08684 whole entry): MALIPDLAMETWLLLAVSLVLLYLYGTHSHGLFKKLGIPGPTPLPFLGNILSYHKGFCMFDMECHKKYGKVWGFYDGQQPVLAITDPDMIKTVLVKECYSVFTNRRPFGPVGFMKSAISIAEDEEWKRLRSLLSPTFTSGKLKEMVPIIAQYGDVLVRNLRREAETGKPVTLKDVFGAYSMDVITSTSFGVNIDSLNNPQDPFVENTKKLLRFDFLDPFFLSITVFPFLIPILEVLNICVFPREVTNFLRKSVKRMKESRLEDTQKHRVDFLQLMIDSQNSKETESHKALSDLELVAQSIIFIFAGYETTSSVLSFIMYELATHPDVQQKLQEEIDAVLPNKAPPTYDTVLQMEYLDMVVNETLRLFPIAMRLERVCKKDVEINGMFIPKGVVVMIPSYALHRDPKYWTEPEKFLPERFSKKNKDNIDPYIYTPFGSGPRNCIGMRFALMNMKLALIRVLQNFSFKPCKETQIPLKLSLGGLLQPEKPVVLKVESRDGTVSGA

[12] = molecular target: Voltage-gated inwardly rectifying potassium channel KCNH2 (Homo sapiens, UniProt Q12809); assay: Inhibition of human ERG expressed in HEK293 cells by patch clamp assay; type: cell-based
Voltage-gated inwardly rectifying potassium channel KCNH2, sequence (Q12809 whole entry): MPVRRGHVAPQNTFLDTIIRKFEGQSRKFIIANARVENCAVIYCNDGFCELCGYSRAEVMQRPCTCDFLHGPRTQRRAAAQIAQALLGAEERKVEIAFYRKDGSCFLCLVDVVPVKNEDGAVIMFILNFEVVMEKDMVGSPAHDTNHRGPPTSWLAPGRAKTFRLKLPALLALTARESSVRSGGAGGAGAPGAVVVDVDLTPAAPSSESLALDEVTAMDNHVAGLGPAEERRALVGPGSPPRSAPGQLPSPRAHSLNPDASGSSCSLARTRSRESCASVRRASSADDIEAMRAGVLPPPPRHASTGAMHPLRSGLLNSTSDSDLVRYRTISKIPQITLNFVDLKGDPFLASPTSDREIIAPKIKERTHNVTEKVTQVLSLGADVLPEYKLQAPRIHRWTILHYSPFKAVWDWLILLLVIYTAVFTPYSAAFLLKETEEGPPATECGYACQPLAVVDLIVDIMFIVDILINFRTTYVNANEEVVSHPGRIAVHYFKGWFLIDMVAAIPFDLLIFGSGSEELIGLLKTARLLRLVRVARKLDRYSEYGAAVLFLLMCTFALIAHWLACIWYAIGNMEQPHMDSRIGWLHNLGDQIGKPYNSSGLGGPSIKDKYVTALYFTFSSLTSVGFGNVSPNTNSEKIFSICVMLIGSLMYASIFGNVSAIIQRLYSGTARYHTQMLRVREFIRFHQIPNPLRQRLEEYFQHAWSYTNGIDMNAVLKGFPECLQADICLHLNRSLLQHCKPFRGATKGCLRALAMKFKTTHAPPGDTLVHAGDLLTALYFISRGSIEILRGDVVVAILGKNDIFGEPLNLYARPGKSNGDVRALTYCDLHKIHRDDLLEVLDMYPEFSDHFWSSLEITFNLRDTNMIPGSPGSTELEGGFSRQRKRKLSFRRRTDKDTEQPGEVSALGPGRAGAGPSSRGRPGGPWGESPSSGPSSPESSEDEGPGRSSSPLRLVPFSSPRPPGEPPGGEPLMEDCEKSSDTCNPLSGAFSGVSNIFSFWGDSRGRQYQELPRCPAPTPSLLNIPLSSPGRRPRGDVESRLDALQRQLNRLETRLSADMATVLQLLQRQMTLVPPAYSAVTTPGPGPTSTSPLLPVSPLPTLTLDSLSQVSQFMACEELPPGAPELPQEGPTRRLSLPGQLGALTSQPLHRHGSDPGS

Liver microsome [13] = assay: Intrinsic clearance in rat liver microsomes; type: ADME
Liver microsome [14] = assay: Intrinsic clearance in human liver microsomes; type: ADME
[15] = Kinetic solubility in phosphate buffered saline at pH 7.4; type: physicochemical; settings: buffer
Rattus norvegicus [16] = assay: Decrease in RBP4 level in Sprague-Dawley rat plasma at 5 mg/kg, po relative to vehicle-treated control; type: functional; design: scale not given: the % may be the effect or the level left
Outline: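 Male Sprague-Dawley rats were dosed by oral gavage at 10 mL/kg, with 2% Tween 80 in 0.9% saline as vehicle, […]. A vehicle-dosed group served as control. Whole blood was clotted for 30 min at room temperature, then centrifuged at 2000g for 15 min at 4°C to give serum. Serum RBP4 was measured by dual ELISA.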

Rattus norvegicus [17] = assay: AUC (0 to infinity) in Sprague-Dawley rat at 5 mg/kg, po by HPLC/MS/MS method; type: ADME, organism-based; design: dose 5 mg/kg, time infinity, route oral; settings: in vivo; outline: as §1
Plasma [18] = assay: Protein binding in rat plasma; type: ADME, cell-free
Rattus norvegicus [19] = assay: AUClast in Sprague-Dawley rat at 5 mg/kg, po qd administered for 7 days measured on day 7 post last dose by HPLC/MS/MS method; type: ADME, organism-based; design: dose 5 mg/kg, route oral, time 0 - last; settings: in vivo, 168 h; outline: as §2
Rattus norvegicus [20] = assay: Elimination half life in Sprague-Dawley rat at 5 mg/kg, po measured on day 1 by HPLC/MS/MS method; type: ADME, organism-based; settings: in vivo; outline: as §3
Rattus norvegicus [21] = assay: Tmax in Sprague-Dawley rat at 5 mg/kg, po by HPLC/MS/MS method; type: ADME, organism-based; settings: in vivo; outline: as §1
MDCK [22] = assay: Apparent permeability across basolateral to apical side in MDCK cells expressing MDR1; type: ADME, cell-based, Canis lupus familiaris; settings: dog
Cytochrome P450 2C19 = Cytochrome P450 2C19 (Homo sapiens, UniProt P33261); assay: Inhibition of CYP2C19 (unknown origin); type: ADME
Cytochrome P450 2C19, sequence (P33261 whole entry): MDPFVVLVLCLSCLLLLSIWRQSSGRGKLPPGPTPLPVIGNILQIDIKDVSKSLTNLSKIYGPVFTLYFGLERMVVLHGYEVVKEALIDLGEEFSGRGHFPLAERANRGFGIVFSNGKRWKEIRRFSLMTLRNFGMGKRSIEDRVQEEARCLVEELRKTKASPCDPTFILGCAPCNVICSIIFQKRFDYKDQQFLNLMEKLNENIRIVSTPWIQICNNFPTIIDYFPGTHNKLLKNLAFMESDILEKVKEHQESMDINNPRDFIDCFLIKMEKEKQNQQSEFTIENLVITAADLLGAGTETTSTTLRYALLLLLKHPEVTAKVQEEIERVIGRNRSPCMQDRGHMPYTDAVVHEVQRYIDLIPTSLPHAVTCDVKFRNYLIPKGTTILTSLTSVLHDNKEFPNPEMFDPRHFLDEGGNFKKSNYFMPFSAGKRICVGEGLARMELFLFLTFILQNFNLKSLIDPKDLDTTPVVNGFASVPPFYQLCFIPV

Rattus norvegicus [23] = assay: Elimination half life in Sprague-Dawley rat at 5 mg/kg, po qd administered for 7 days measured on day 7 post last dose by HPLC/MS/MS method; type: ADME, organism-based; settings: in vivo, 168 h; outline: as §2
[24] = Intrinsic clearance in cynomolgus monkey liver microsomes; type: ADME, Macaca fascicularis
Rattus norvegicus [25] = assay: Tmax in Sprague-Dawley rat at 5 mg/kg, po qd administered for 7 days measured on day 7 post last dose by HPLC/MS/MS method; type: ADME, organism-based; settings: in vivo, 168 h; outline: as §2
MDCK [26] = assay: Apparent permeability across apical to basolateral side in MDCK cells expressing MDR1; type: ADME, cell-based, Canis lupus familiaris; settings: dog
[27] = Plasma concentration in Sprague-Dawley rat at 5 mg/kg, po qd administered for 7 days measured at 48 hrs post dose on day 7 by HPLC/MS/MS method; type: ADME, organism-based; outline: as §2
Cytochrome P450 2D6 = Cytochrome P450 2D6 (Homo sapiens, UniProt P10635); assay: Inhibition of CYP2D6 (unknown origin); type: ADME
Cytochrome P450 2D6, sequence (P10635 whole entry): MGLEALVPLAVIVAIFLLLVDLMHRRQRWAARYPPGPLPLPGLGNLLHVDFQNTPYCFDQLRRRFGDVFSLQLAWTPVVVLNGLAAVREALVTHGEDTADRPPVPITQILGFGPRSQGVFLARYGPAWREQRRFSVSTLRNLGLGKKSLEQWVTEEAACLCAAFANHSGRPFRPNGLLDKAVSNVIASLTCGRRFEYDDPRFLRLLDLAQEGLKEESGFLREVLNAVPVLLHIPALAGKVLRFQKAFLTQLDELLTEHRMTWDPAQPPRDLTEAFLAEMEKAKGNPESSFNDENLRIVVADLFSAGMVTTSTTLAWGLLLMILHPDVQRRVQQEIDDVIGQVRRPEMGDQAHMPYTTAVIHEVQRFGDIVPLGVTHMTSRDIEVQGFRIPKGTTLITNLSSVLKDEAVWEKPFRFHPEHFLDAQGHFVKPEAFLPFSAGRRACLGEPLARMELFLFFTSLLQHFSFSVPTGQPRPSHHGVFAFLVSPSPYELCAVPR

Rattus norvegicus [28] = assay: Apparent terminal half life in Sprague-Dawley rat at 5 mg/kg, po by HPLC/MS/MS method; type: ADME, organism-based; settings: in vivo; outline: as §1
Rattus norvegicus [29] = assay: AUC (0 to infinity) in Sprague-Dawley rat at 2 mg/kg, iv by HPLC/MS/MS method; type: ADME, organism-based; design: dose 2 mg/kg, route intravenous, time infinity; settings: in vivo; outline: as §1
Rattus norvegicus [30] = assay: Cmax in Sprague-Dawley rat at 5 mg/kg, po measured on day 1 by HPLC/MS/MS method; type: ADME, organism-based; design: dose 5 mg/kg, route oral; settings: in vivo; outline: as §3
Rattus norvegicus [31] = assay: Decrease in RBP4 level in Sprague-Dawley rat plasma at 5 mg/kg, po qd administered for 7 days measured on day 7 post last dose relative to vehicle-treated control; type: functional; design: scale not given: the % may be the effect or the level left
Outline: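 Male Sprague Dawley rats received 5 mg/kg or vehicle by oral gavage once daily for 7 days, 3 per group. Whole blood clotted 30 min at room temperature, then was centrifuged at 2000g for 15 min at 4°C. Serum RBP4 was measured by dual ELISA kit per the manufacturer's instructions.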

[32] = Plasma concentration in Sprague-Dawley rat at 5 mg/kg, po qd administered for 7 days measured on day 7 prior to administration of last dose by HPLC/MS/MS method; type: ADME, organism-based; outline: as §2
Rattus norvegicus [33] = assay: Volume of distribution at steady state in Sprague-Dawley rat at 2 mg/kg, iv by HPLC/MS/MS method; type: ADME, organism-based; settings: in vivo; outline: as §1
[34] = molecular target: T2, Nuclear receptor subfamily 1 group I member 2 (Homo sapiens, UniProt O75469); assay: Activation of human PXR; type: ADME
T2 sequence (O75469 whole entry): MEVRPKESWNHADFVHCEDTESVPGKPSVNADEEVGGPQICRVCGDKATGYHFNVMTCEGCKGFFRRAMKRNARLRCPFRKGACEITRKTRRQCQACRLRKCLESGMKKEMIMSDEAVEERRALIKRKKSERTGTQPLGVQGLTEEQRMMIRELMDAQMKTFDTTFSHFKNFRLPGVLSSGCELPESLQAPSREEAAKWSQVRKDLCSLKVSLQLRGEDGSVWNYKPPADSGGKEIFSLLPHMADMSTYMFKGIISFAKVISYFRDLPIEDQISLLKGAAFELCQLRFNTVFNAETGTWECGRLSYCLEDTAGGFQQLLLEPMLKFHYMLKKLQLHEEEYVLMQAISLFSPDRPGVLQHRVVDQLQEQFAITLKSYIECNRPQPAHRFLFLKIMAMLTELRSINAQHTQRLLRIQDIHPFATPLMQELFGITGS

[35] = Plasma concentration in Sprague-Dawley rat at 5 mg/kg, po qd administered for 7 days measured at 4 hrs post dose on day 7 by HPLC/MS/MS method; type: ADME, organism-based; outline: as §2
Rattus norvegicus [36] = assay: Tmax in Sprague-Dawley rat at 5 mg/kg, po measured on day 1 by HPLC/MS/MS method; type: ADME, organism-based; settings: in vivo; outline: as §3
Liver = assay: Intrinsic clearance in mouse liver microsomes; type: ADME
Rattus norvegicus [37] = assay: AUClast in Sprague-Dawley rat at 5 mg/kg, po measured on day 1 by HPLC/MS/MS method; type: ADME, organism-based; design: dose 5 mg/kg, time 0 - last, route oral; settings: in vivo; outline: as §3
Plasma [38] = assay: Initial plasma concentration in Sprague-Dawley rat at 2 mg/kg, iv by HPLC/MS/MS method; type: ADME, organism-based; settings: in vivo; outline: as §1
Rattus norvegicus [39] = assay: AUClast in Sprague-Dawley rat at 5 mg/kg, po by HPLC/MS/MS method; type: ADME, organism-based; design: dose 5 mg/kg, time 0 - last, route oral; settings: in vivo; outline: as §1

## Cc1cc(C(=O)O)nc(N2C[C@@H]3CN(c4ccccc4C(F)(F)F)C[C@@H]3C2)n1
[1]
  remaining at 0.5 h, 10 µM: 76%
[2]
  remaining at 0.5 h, 10 µM: 80%
[3]
  IC50: 140 nM
[4]
  IC50: 57.4 nM

## COC(=O)c1cc(C)nc(N2C[C@H]3C[C@@H](c4ccccc4C(F)(F)F)C[C@H]3C2)n1
[1]
  remaining at 0.5 h, 10 µM: 9.8%
[2]
  remaining at 0.5 h, 10 µM: 0.2%
[3]
  IC50: 100 nM
[4]
  IC50: 6.3 nM

## Cc1cc(C(=O)O)nc(N2C[C@H]3C[C@@H](c4ccccc4C(F)(F)F)C[C@H]3C2)n1
Rattus norvegicus [5]
  betat1/2(app): 22 h
Rattus norvegicus [6]
  Cmax: 183 µM
[1]
  remaining at 0.5 h, 10 µM: 93%
Rattus norvegicus [7]
  Cmax: 62.2 µM
[2]
  remaining at 0.5 h, 10 µM: 94%
[8]
  concentration at 48 h: 20 µM
Rattus norvegicus [9]
  CL: 5.06 mL/h/kg
Rattus norvegicus [10]
  AUClast: 795 µM·h
Rattus norvegicus [11]
  F: 143%
Cytochrome P450 2C9
  IC50: > 34000 nM
Cytochrome P450 3A4
  IC50: > 34000 nM
[12]
  IC50: > 30000 nM
Liver microsome [13]
  CLH: < 0.7 microL/ml/min
Liver microsome [14]
  CLH: < 0.7 microL/ml/min
[15]
  Kinetic_solubility: > 100 µM
Rattus norvegicus [16]
  Activity: 85%
Rattus norvegicus [17]
  AUC: 3636 µM·h
Plasma [18]
  PPB: 99.4%
Rattus norvegicus [19]
  AUClast: 6380 ng·h/mL
Rattus norvegicus [20]
  beta t1/2: 31.9 h
Rattus norvegicus [21]
  Tmax: 2.67 h
MDCK [22]
  Papp: 82.2 ×10⁻⁶ cm/s
Cytochrome P450 2C19
  IC50: > 34000 nM
Rattus norvegicus [23]
  beta t1/2: 49.4 h
[24]
  CLH: 0.7 microL/ml/min
Rattus norvegicus [25]
  Tmax: 2.17 h
MDCK [26]
  Papp: 74.7 ×10⁻⁶ cm/s
[27]
  concentration at 48 h: 97.1 µM
Cytochrome P450 2D6
  IC50: > 34000 nM
Rattus norvegicus [28]
  betat1/2(app): 38.8 h
Rattus norvegicus [29]
  AUC: 1017 µM·h
Rattus norvegicus [30]
  Cmax: 66.5 µM
Rattus norvegicus [31]
  Activity: 95%
[32]
  concentration at 168 h: 148 µM
Rattus norvegicus [33]
  Vdss: 0.156 L/kg
[34]
  Activity: Not Active
[35]
  concentration at 4 h: 179 µM
Rattus norvegicus [36]
  Tmax: 2.75 h
Liver
  CLH: < 0.7 microL/ml/min
Rattus norvegicus [37]
  AUClast: 1695 µM·h
Plasma [38]
  C0: 58.6 µM
Rattus norvegicus [39]
  AUClast: 2011 µM·h
